Data from ChEMBL document CHEMBL1155025, “Xanthones from the botanical dietary supplement mangosteen (Garcinia mangostana) with aromatase inhibitory activity” (J Nat Prod, 2008).

Tests used:
Aromatase [1] = target: T1, Aromatase (Homo sapiens, UniProt P11511); assay: Inhibition of aromatase in human placental microsomes at 20 ug/ml relative to control; design: species or system Placenta; scale not given: the % may be the effect or the level left
T1 sequence (P11511 whole entry): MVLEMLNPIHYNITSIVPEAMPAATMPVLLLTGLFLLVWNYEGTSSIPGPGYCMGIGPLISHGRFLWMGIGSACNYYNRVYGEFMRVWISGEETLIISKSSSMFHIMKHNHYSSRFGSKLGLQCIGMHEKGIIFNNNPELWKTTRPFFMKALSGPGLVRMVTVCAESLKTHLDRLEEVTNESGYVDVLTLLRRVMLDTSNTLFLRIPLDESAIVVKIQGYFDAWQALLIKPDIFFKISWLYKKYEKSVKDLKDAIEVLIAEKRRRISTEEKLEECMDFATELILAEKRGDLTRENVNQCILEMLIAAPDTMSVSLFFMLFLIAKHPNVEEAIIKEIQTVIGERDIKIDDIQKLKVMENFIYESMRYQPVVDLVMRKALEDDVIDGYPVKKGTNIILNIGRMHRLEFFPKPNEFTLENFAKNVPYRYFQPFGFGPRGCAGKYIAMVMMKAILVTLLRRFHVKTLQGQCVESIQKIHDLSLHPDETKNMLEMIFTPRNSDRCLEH
In short: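 Radiometric placental microsome assay with samples at 20 µg/mL in DMSO, in triplicate. 100 nM [1β-3H]androstenedione, pH 7.0 phosphate buffer, 5% propylene glycol, and NADPH-regenerating system. Reaction started with 50 µg microsomes, run 15 min at 37 °C, and stopped with CHCl3. 3H2O counted; percent control activity taken relative to DMSO.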

Aromatase [2] = target: T1, Aromatase; assay: Inhibition of aromatase in human placental microsomes; design: species or system Placenta
In short: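 Human term placental microsomes (50 µg, processed at 4 °C) incubated for 15 min at 37 °C with 100 nM [1β-3H]androstenedione in 0.1 M potassium phosphate pH 7.0, 5% propylene glycol, and NADPH-regenerating system. Quenched with CHCl3; 3H2O in aqueous layer counted by scintillation. IC50 derived from dose-response testing.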

Aromatase [3] = target: T1, Aromatase; assay: Inhibition of aromatase over-expressed in human SKBR3 cells at 50 uM relative to control; format: cell-based; design: scale not given: the % may be the effect or the level left; settings: SK-BR-3, human; read-out: Activity
In short: (§1)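 SK-BR-3 human breast cancer cells overexpressing aromatase, treated in triplicate. 0.1% DMSO serves as negative control. Tritiated water formation is read as pmol 3H2O/h per 10^6 live cells and expressed as percent control activity versus DMSO.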

Aromatase [4] = target: T1, Aromatase; assay: Inhibition of aromatase over-expressed in human SKBR3 cells; format: cell-based, SK-BR-3
In short: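 SK-BR-3 human breast cancer cells overexpressing aromatase were treated in triplicate at various concentrations (screen at 50 µM), with 0.1% DMSO as negative control and 10 nM letrozole as positive control. Read-out was pmol 3H2O formed per hour per 10^6 live cells. Percent control activity was calculated versus DMSO.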

SK-BR-3 = assay: Cytotoxicity against human SKBR3 cells assessed as survival by MTT assay relative to control; format: functional
In short: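 MTT viability assay in SK-BR-3 human breast cancer cells that overexpress aromatase. Cells exposed to samples in DMSO, with DMSO as negative control. Six replicates. Read-out is percent cell survival relative to the DMSO control. IC50 obtained from a concentration–response curve.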

Aromatase [5] = target: T1, Aromatase; assay: Inhibition of aromatase over-expressed in human SKBR3 cells at 10 nM relative to control; format: cell-based; design: scale not given: the % may be the effect or the level left; settings: SK-BR-3, human; read-out: Activity; in short: as §1

SMILES	Activity (Aromatase [1])	IC50 (Aromatase [2])	activity at 50 µM (Aromatase [3])	other results
CC(C)=CCc1c(O)cc2oc3cc(O)c(O)c(CC=C(C)C)c3c(=O)c2c1O	4.7%	6.9 µM	-0.5%	IC50 (Aromatase [4]): 4.97 µM
COc1c(O)cc2oc3cc(O)c4c(c3c(=O)c2c1CC=C(C)C)OC(C)(C)CC4	52.6%			
COc1c(O)cc2oc3cc(O)c(CC=C(C)C)c(O)c3c(=O)c2c1CCC(C)(C)O [GARCINONE D]	10%	5.2 µM	50.7%	Survival (SK-BR-3): 89.4%
CC(C)=CCc1c(O)cc2oc3c(CC=C(C)C)c(O)c(O)c(CC=C(C)C)c3c(=O)c2c1O [GARCINONE E]	23.9%	25.1 µM	32.3%	Survival (SK-BR-3): 52.3%
N#Cc1ccc(C(c2ccc(C#N)cc2)n2cncn2)cc1 [LETROZOLE]				activity at 0.01 µM (Aromatase [5]): 7.4%
CC(C)=CCC/C(C)=C/Cc1c(O)cc2oc3c(O)cccc3c(=O)c2c1O [MANGOSTINONE]	78.8%			
COc1c(O)cc2oc3cc(O)c(CC=C(C)C)c(O)c3c(=O)c2c1CC=C(C)C [MANGOSTIN]	22.2%	20.7 µM	59.4%	Survival (SK-BR-3): 18.4%

More lines, main results first:

Activity (Aromatase [1])	SMILES	IC50 (Aromatase [2])	activity at 50 µM (Aromatase [3])	other results
55.1%	COc1c(CC=C(C)C)c(O)c2c(=O)c3c(O)ccc(O)c3oc2c1CC=C(C)C			
82.6%	CC(C)=CCc1c(O)c(CC=C(C)C)c2oc3c(O)cccc3c(=O)c2c1O [8-DEOXYGARTANIN]			
57.8%	COc1c(CC=C(C)C)c(O)c2c(=O)c3cccc(O)c3oc2c1CC=C(C)C [CUDRAXANTHONE G]			
75.9%	CC(C)=CCc1c(O)c(CC=C(C)C)c2oc3c(O)ccc(O)c3c(=O)c2c1O [GARTANIN]			
80.8%	CC(C)=CCC/C(C)=C/Cc1c(O)cc2oc3c(O)ccc(O)c3c(=O)c2c1O [SMEATHXANTHONE A]			
74.7%	CC(C)=CCc1c(O)cc2oc3c(CC=C(C)C)c(O)c4c(c3c(=O)c2c1O)C=CC(C)(C)O4 [TOVOPHYLLINE A]			
